Source: ChEMBL document CHEMBL1124015, “Methods for drug discovery: development of potent, selective, orally effective cholecystokinin antagonists” (J Med Chem, 1988)

Experiments:
[1] = target: GABA-A receptor; anion channel; experiment: Inhibition of [3H]flunitrazepam binding to GABA-A benzodiazepine receptor of guinea brain; set-up: species or system Cavia porcellus
[2] = target: T1, Cholecystokinin receptor type A (Rattus norvegicus, UniProt P30551); experiment: Half-maximal inhibition of [125I]CCK-33 binding to cholecystokinin A receptor from rat pancreatic tissue
T1 sequence (P30551 whole entry): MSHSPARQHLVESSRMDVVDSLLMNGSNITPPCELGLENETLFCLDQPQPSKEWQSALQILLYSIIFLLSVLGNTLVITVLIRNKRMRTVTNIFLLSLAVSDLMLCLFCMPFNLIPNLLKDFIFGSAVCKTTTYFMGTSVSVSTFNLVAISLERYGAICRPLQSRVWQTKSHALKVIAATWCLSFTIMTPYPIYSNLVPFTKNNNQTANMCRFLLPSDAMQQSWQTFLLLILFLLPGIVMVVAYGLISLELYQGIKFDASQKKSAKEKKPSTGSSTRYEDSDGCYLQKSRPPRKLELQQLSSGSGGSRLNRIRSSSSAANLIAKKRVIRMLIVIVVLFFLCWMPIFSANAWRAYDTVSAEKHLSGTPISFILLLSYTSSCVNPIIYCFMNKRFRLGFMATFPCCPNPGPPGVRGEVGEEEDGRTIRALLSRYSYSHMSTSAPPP

Mus musculus = experiment: Ability to antagonize CCK-8 inhibition of charcoal meal gastric emptying in mice, after oral administration; format: functional; conditions: Stomach
In short: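 Mice dosed orally with test compound at one or more dose levels (N ≥ 10/dose) 1 h before CCK-8 (80 μg/kg, sc). CCK-8 given 5 min before a charcoal meal. Gastric emptying measured 5 min after the meal.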

[3] = Ratio of IC50 CCK(pancreas)/ IC50BZD (brain); format: functional
[4] = target: T1, Cholecystokinin receptor type A; experiment: Half-maximal inhibition of [125I]CCK-8 binding to cholecystokinin receptor from rat pancreatic tissue
[5] = target: GABA-A receptor; anion channel; experiment: Inhibition of [3H]diazepam binding to GABA-A benzodiazepine receptor of rat brain
[6] = Ratio of IC50 CCK (pancreas)/ IC50 BZD (brain); format: functional

SMILES	IC50 [2] [nM]	also measured
CN1C(=O)C(NC(=O)c2cc3ccccc3n2C)N=C(c2ccccc2)c2ccccc21 (configuration not stated)	1.4	IC50 [1]: > 100000 nM; ED50 (Mus musculus): 1.9 mg/kg
O=C(NC1N=C(c2ccccc2)c2ccccc2NC1=O)c1cnccn1 (configuration not stated)	> 10000	–
CN1C(=O)C(NC(=O)c2ccc(C(F)(F)F)cc2)N=C(c2ccccc2F)c2ccccc21 (configuration not stated)	20	–
O=C(NC1N=C(c2ccccc2F)c2ccccc2NC1=O)c1cc2ccccc2[nH]1 (configuration not stated)	2.1	–
O=C(O)CN1C(=O)C(NC(=O)c2cc3ccccc3[nH]2)N=C(c2ccccc2)c2ccccc21 (configuration not stated)	1.4	ED50 (Mus musculus): 0.5 mg/kg
CN1C(=O)[C@@H](NC(=O)c2ccc(Br)cc2)N=C(c2ccccc2)c2ccccc21	2.9	Ratio [3]: <1e-05; IC50 [1]: > 100000 nM; ED50 (Mus musculus): 0.4 mg/kg
O=C1Nc2ccccc2C(c2ccccc2F)=NC1NCc1cc2ccccc2[nH]1 (configuration not stated)	87	–
CC(C)CCC(=O)N[C@H]1N=C(c2ccccc2)c2ccccc2N(C)C1=O	–	IC50 [4]: 780 nM
O=C(NC1N=C(c2ccccc2)c2ccccc2NC1=O)c1ccc(O)cc1 (configuration not stated)	1800	–
CN1C(=O)CN=C(c2ccccc2)c2ccccc21	24600	Ratio [3]: 378; IC50 [5]: 65 nM
CN1C(=O)C(NC(=O)c2ccc(Cl)cc2)[N+]([O-])=C(c2ccccc2F)c2ccccc21 (configuration not stated)	66	–
NC1N=C(c2ccccc2)c2ccccc2NC1=O (configuration not stated)	> 100000	–
O=C(NC1N=C(c2ccccc2)c2ccccc2NC1=O)c1ccc2ccccc2c1 (configuration not stated)	20	–
O=C(NC1N=C(c2ccccc2F)c2ccccc2NC1=O)c1cc2cc(Cl)ccc2[nH]1 (configuration not stated)	71	–
N#Cc1ccc(C(=O)NC2N=C(c3ccccc3)c3ccccc3NC2=O)cc1 (configuration not stated)	730	–
O=C(NC1N=C(c2ccccc2F)c2ccccc2NC1=O)c1cc2cc(Br)ccc2[nH]1 (configuration not stated)	120	–
CCOC(=O)CN1C(=O)C(NC(=O)c2ccccc2Cl)N=C(c2ccccc2F)c2ccccc21 (configuration not stated)	–	IC50 [4]: > 30000 nM
CN1C(=O)CN=C(c2ccccc2F)c2ccccc21 [RO-054520]	42000	Ratio [3]: 1750; IC50 [5]: 24 nM
CN1C(=O)[C@@H](NC(=O)c2cc3ccccc3[nH]2)N=C(c2ccccc2)c2ccccc21 [DEVAZEPIDE]	–	ED50 (Mus musculus): 0.04 mg/kg
CN(C(=O)c1cc2ccccc2[nH]1)C1N=C(c2ccccc2)c2ccccc2NC1=O (configuration not stated)	13000	–
CN1C(=O)C(NC(=O)c2ccccc2Cl)N=C(c2ccccc2)c2ccccc21 (configuration not stated)	3400	–

SMILES	IC50 [2] [nM]	also measured
O=C(NC1N=C(c2ccccc2)c2ccccc2NC1=O)c1cc2ccccc2[nH]1 (configuration not stated)	4.7	ED50 (Mus musculus): 0.4 mg/kg; IC50 [5]: > 100000 nM; Ratio [6]: <4.7e-05
CCOC(=O)CN1C(=O)C(NC=O)N=C(c2ccccc2)c2ccccc21 (configuration not stated)	–	IC50 [4]: > 100000 nM
CN1C(=O)[C@H](NC(=O)C2CCCCC2)N=C(c2ccccc2)c2ccccc21	–	IC50 [4]: > 10000 nM
CC(C)(C)OC(=O)N[C@H](Cc1c[nH]c2ccccc12)C(=O)NC1N=C(c2ccccc2)c2ccccc2NC1=O (some centres not stated)	6000	–
CN1C(=O)C(NC(=O)c2cc3ccccc3[nH]2)N=C(c2ccccc2F)c2ccccc21 (configuration not stated)	1.4	–
CN1C(=O)C(NC(=O)[C@H](Cc2ccccc2)NC(=O)OC(C)(C)C)N=C(c2ccccc2F)c2ccccc21 (some centres not stated)	–	IC50 [4]: 340 nM
O=C(NC1N=C(c2ccccc2F)c2ccccc2NC1=O)c1cc2ccccc2o1 (configuration not stated)	9	–
CC1(C(=O)NC2N=C(c3ccccc3F)c3ccccc3NC2=O)C=Cc2ccccc21 (configuration not stated)	22	–
CN1C(=O)[C@@H](NC(=O)c2cc3ccccc3[nH]2)N=C(c2ccccc2F)c2ccccc21	6	–
CN1C(=O)C(NC(=O)[C@@H](Cc2ccccc2)NC(=O)OC(C)(C)C)N=C(c2ccccc2)c2ccccc21 (some centres not stated)	700	–
O=C(O)CN1C(=O)C(NC(=O)c2cc3ccccc3[nH]2)N=C(c2ccccc2F)c2ccccc21 (configuration not stated)	1.5	–
O=C(NC1N=C(c2ccccc2)c2ccccc2NC1=O)c1ccccc1Cl (configuration not stated)	7500	–
CN1C(=O)C(NC(=O)c2ccc(C(C)(C)C)cc2)N=C(c2ccccc2F)c2ccccc21 (configuration not stated)	100	–
CN1C(=O)[C@@H](NC(=O)c2ccc(Br)cc2)N=C(c2ccccc2F)c2ccccc21	0.8	–
CCCc1ccc(C(=O)NC2N=C(c3ccccc3)c3ccccc3NC2=O)cc1 (configuration not stated)	3600	–
O=C(NC1N=C(c2ccccc2)c2ccccc2NC1=O)c1ccc(C(F)(F)F)cc1 (configuration not stated)	240	–
O=C(NC1N=C(c2ccccc2F)c2ccccc2NC1=O)c1cc2cc(O)ccc2[nH]1 (configuration not stated)	71	–
CCOC(=O)CN1C(=O)C(NC(=O)c2ccc(Cl)cc2)N=C(c2ccccc2F)c2ccccc21 (configuration not stated)	110	–
CN1C(=O)C(NC(=O)c2ccc(Cl)cc2N)N=C(c2ccccc2)c2ccccc21 (configuration not stated)	–	IC50 [4]: 9 nM
CN1C(=O)[C@H](NC(=O)[C@H](N)Cc2ccccc2)N=C(c2ccccc2)c2ccccc21	100000	–
CCCCCc1ccc(C(=O)NC2N=C(c3ccccc3)c3ccccc3NC2=O)cc1 (configuration not stated)	27000	–

SMILES	IC50 [2] [nM]	also measured
CN1C(=O)C(N)N=C(c2ccccc2F)c2ccccc21 (configuration not stated)	–	IC50 [4]: 57000 nM
O=C(O)CN1C(=O)C(NC(=O)c2ccc(Cl)cc2)N=C(c2ccccc2F)c2ccccc21 (configuration not stated)	32	–
CN1C(=O)[C@H](N)N=C(c2ccccc2)c2ccccc21	> 100000	Ratio [3]: >11; IC50 [1]: 8500 nM
O=C(NC1N=C(c2ccccc2F)c2ccccc2NC1=O)c1ccc([N+](=O)[O-])cc1 (configuration not stated)	110	–
CN1C(=O)[C@@H](NC(=O)c2ccc(I)cc2)N=C(c2ccccc2F)c2ccccc21	0.8	–
CN1C(=O)C(N(C)C(=O)c2ccccc2Cl)N=C(c2ccccc2)c2ccccc21 (configuration not stated)	58000	–
N[C@H](Cc1ccccc1)C(=O)NC1N=C(c2ccccc2)c2ccccc2NC1=O (some centres not stated)	3100	–
O=C(NC1N=C(c2ccccc2)c2ccccc2NC1=O)c1cccc(Cl)c1 (configuration not stated)	81	–
CN1C(=O)[C@H](NC(=O)c2cc3ccccc3[nH]2)N=C(c2ccccc2)c2ccccc21	–	ED50 (Mus musculus): 0.4 mg/kg
O=C(NC1N=C(c2ccccc2F)c2ccccc2NC1=O)c1ccc(Cl)cc1 (configuration not stated)	6	ED50 (Mus musculus): 1.4 mg/kg
CC(=O)NC1N=C(c2ccccc2F)c2ccccc2NC1=O (configuration not stated)	40000	–
O=C(NC1N=C(c2ccccc2)c2ccccc2NC1=O)c1ccc(Cl)cc1 (configuration not stated)	41	–
CN(C)c1ccc(C(=O)NC2N=C(c3ccccc3F)c3ccccc3NC2=O)cc1 (configuration not stated)	270	–
O=C(NC1N=C(c2ccccc2F)c2ccccc2NC1=O)c1ccsc1 (configuration not stated)	150	–
CN1C(=O)[C@@H](NC(=O)/C=C/c2ccccc2)N=C(c2ccccc2)c2ccccc21	–	IC50 [4]: 0.3 nM
O=C(/C=C/c1ccccc1)NC1N=C(c2ccccc2F)c2ccccc2NC1=O (configuration not stated)	11	–
CCCCCc1ccc(C(=O)NC2N=C(c3ccccc3F)c3ccccc3N(C)C2=O)cc1 (configuration not stated)	1100	–
CN1C(=O)C(NC(=O)c2cccc(I)c2)N=C(c2ccccc2F)c2ccccc21 (configuration not stated)	0.75	–
O=C(NC1N=C(c2ccccc2F)c2ccccc2N(C(=O)c2ccc(Cl)cc2)C1=O)c1ccc(Cl)cc1 (configuration not stated)	18	–
Cn1c(C(=O)NC2N=C(c3ccccc3F)c3ccccc3NC2=O)cc2ccccc21 (configuration not stated)	4.7	–
O=C(NC1N=C(c2ccccc2)c2ccccc2NC1=O)c1ccc(Cl)c(Cl)c1 (configuration not stated)	29	–

SMILES	IC50 [2] [nM]	also measured
COc1ccc2[nH]c(C(=O)NC3N=C(c4ccccc4F)c4ccccc4NC3=O)cc2c1 (configuration not stated)	200	–
CN1C(=O)[C@H](NC(=O)c2ccc(Br)cc2)N=C(c2ccccc2)c2ccccc21	–	Ratio [3]: 0.05; IC50 [1]: 15000 nM
CC(C)(C)OC(=O)N[C@H](Cc1ccccc1)C(=O)NC1N=C(c2ccccc2)c2ccccc2NC1=O (some centres not stated)	2700	–
O=C1CN=C(c2ccccc2Cl)c2cc([N+](=O)[O-])ccc2N1 [CLONAZEPAM]	> 100000	Ratio [3]: >58000
O=C(NC1N=C(c2ccccc2)c2ccccc2NC1=O)c1ccc(F)cc1 (configuration not stated)	480	–
CSc1ccc(C(=O)NC2N=C(c3ccccc3)c3ccccc3NC2=O)cc1 (configuration not stated)	220	–
Cc1ccc(C(=O)NC2N=C(c3ccccc3F)c3ccccc3NC2=O)cc1 (configuration not stated)	21	–
CN1C(=O)C(NC(=O)c2cc3ccccc3[nH]2)N=C(c2ccccc2)c2ccccc21 (configuration not stated)	–	ED50 (Mus musculus): 0.08 mg/kg
CN1C(=O)[C@@H](NC(=O)c2ccc(C(F)(F)F)cc2)N=C(c2ccccc2F)c2ccccc21	11	–
O=C(Cc1cccc2sccc12)NC1N=C(c2ccccc2F)c2ccccc2NC1=O (configuration not stated)	1000	–
O=C(NC1N=C(c2ccccc2F)c2ccccc2NC1=O)c1ccc[nH]1 (configuration not stated)	110	–
CN1C(=O)[C@@H](N)N=C(c2ccccc2)c2ccccc21	–	IC50 [1]: > 100000 nM
COc1ccc(C(=O)NC2N=C(c3ccccc3F)c3ccccc3NC2=O)cc1 (configuration not stated)	96	–
CN1C(=O)[C@@H](NC(=O)[C@H](N)Cc2ccccc2)N=C(c2ccccc2)c2ccccc21	1900	–
O=C(NC1N=C(c2ccccc2F)c2ccccc2NC1=O)c1c(F)c(F)c(F)c(F)c1F (configuration not stated)	> 10000	–
O=C1Nc2ccccc2C(c2ccccc2F)=NC1NC(=O)C(O)c1ccccc1 (configuration not stated)	100000	–
CN1C(=O)C(NC(=O)c2ccc(Cl)cc2)N=C(c2ccccc2F)c2ccccc21 (configuration not stated)	2.3	ED50 (Mus musculus): 0.2 mg/kg
NC1N=C(c2ccccc2F)c2ccccc2NC1=O (configuration not stated)	> 100000	–
O=C1Nc2ccccc2C(c2ccccc2)=NC1NCCc1c[nH]c2ccccc12 (configuration not stated)	3000	–
CCCCCc1ccc(C(=O)N[C@H]2N=C(c3ccccc3F)c3ccccc3N(C)C2=O)cc1	690	–
